Calls of active or inactive are those of the source. No cut-off for these calls is given here.
Experiments:
[1] = tested on: PC-12; test: Neuroprotective activity against NaN3-induced cell injury in rat PC12 cells assessed as cell survival rate at 5 uM measured after 24 hrs by CCK-8 assay (reference value: 50%); assay type: functional; details: read-out: Survival
[2] = tested on: PC-12; test: Neuroprotective activity against NaN3-induced cell injury in rat PC12 cells assessed as cell survival rate at 20 uM measured after 24 hrs by CCK-8 assay (reference value: 49.9 to 52%); assay type: functional; details: read-out: Survival
[3] = target: T1, Cav1.2 (L-type calcium channel alpha1c/beta2a/alpha2delta1) (Homo sapiens, UniProt P54289+Q08289+Q13936); test: Inhibition of human alpha1c/beta2a/alpha2delta1 Cav1.2 expressed in HEK293 cells assessed as time course of inhibition of membrane potential measured after washout with external solution at 10 uM by manual patch clamp technique; assay type: cell-based
Outline: (§1)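 HEK-293 cells stably expressing hCav1.2 (α1C/β2a/α2δ1), induced with tetracycline 1 μg/mL for 24 h. Perforated whole-cell manual patch clamp (amphotericin B 250 μg/mL in pipette; Cs-methanesulfonate internal, pH 7.2) at 24 °C. Holding potential −90 mV, 1000 ms prepulse inactivating 20% of channels, then a 50 ms step to 0 mV, repeated every 15 s. I_Ca-L followed over time, then washout with external solution. Final ethanol/DMSO ≤1.00%.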

[4] = target: L-type calcium channel alpha-1c/beta-2/alpha2delta-1 (Homo sapiens, UniProt P54289+Q08289+Q13936); test: Inhibition of human alpha1c/beta2a/alpha2delta1 Cav1.2 expressed in HEK293 cells assessed as time course of inhibition of membrane potential measured after washout with external solution by manual patch clamp technique; assay type: cell-based; outline: as §1
[5] = target: T1, Cav1.2 (L-type calcium channel alpha1c/beta2a/alpha2delta1); test: Inhibition of human alpha1c/beta2a/alpha2delta1 Cav1.2 expressed in HEK293 cells assessed as time course of inhibition of membrane potential measured after washout with external solution at 30 uM by manual patch clamp technique; assay type: cell-based; outline: as §1
[6] = target: T1, Cav1.2 (L-type calcium channel alpha1c/beta2a/alpha2delta1); test: Inhibition of human alpha1c/beta2a/alpha2delta1 Cav1.2 expressed in HEK293 cells assessed as time course of inhibition of membrane potential measured after washout with external solution at 100 uM by manual patch clamp technique; assay type: cell-based; outline: as §1
[7] = tested on: PC-12; test: Neuroprotective activity in rat PC12 cells assessed as reduction in NaN3-induced LDH release at 5 to 10 uM measured by LDH release assay (reference value: 411.84 to 416.67 U/L); assay type: functional; details: dose 5-10 µM
[8] = tested on: PC-12; test: Neurotrophic activity in rat PC12 cells assessed as cell survival rate at 1 uM measured after 24 hrs by CCK-8 assay (reference value: 50%); details: PC-12, 24 h
[9] = tested on: PC-12; test: Neuroprotective activity against NaN3-induced cell injury in rat PC12 cells assessed as cell survival rate at 10 uM measured after 24 hrs by CCK-8 assay (reference value: 50%); assay type: functional; details: read-out: Survival
[10] = tested on: PC-12; test: Neuroprotective activity in rat PC12 cells assessed as prevention of NaN3-induced decrease in SOD release at 5 to 20 uM measured (reference value: 54 U/mg of protein); assay type: functional; details: dose 5-20 µM
[11] = tested on: PC-12; test: Neuroprotective activity against NaN3-induced cell injury in rat PC12 cells assessed as cell survival rate at 40 uM measured after 24 hrs by CCK-8 assay (reference value: 49.9 to 52%); assay type: functional; details: read-out: Survival
[12] = tested on: PC-12; test: Neuroprotective activity against NaN3-induced cell injury in rat PC12 cells assessed as cell survival rate at 10 uM measured after 24 hrs by CCK-8 assay (reference value: 49.9 to 52%); assay type: functional; details: read-out: Survival
[13] = tested on: PC-12; test: Neuroprotective activity against NaN3-induced cell injury in rat PC12 cells assessed as cell survival rate at 5 uM measured after 24 hrs by CCK-8 assay (reference value: 49.9 to 52%); assay type: functional; details: read-out: Survival
[14] = tested on: PC-12; test: Neuroprotective activity against NaN3-induced cell injury in rat PC12 cells assessed as cell survival rate at 100 uM measured after 24 hrs by CCK-8 assay (reference value: 49.9 to 52%); assay type: functional; details: read-out: Survival
[15] = tested on: PC-12; test: Neuroprotective activity against NaN3-induced cell injury in rat PC12 cells assessed as cell survival rate at 80 uM measured after 24 hrs by CCK-8 assay (reference value: 49.9 to 52%); assay type: functional; details: read-out: Survival
[16] = tested on: PC-12; test: Neuroprotective activity in rat PC12 cells assessed as reduction in NaN3-induced MDA release at 5 uM measured (reference value: 253 nmol/mL); assay type: functional
[17] = tested on: PC-12; test: Neuroprotective activity against NaN3-induced cell injury in rat PC12 cells assessed as cell survival rate at 20 uM measured after 24 hrs by CCK-8 assay (reference value: 50%); assay type: functional; details: read-out: Survival
[18] = tested on: PC-12; test: Neuroprotective activity against NaN3-induced cell injury in rat PC12 cells assessed as cell survival rate at 40 uM measured after 24 hrs by CCK-8 assay (reference value: 50%); assay type: functional; details: read-out: Survival
[19] = target: L-type calcium channel alpha-1c/beta-2/alpha2delta-1 (Homo sapiens, UniProt P54289+Q13936+Q08289); test: Irreversible inhibition of human alpha1c/beta2a/alpha2delta1 Cav1.2 expressed in HEK293 cells assessed as decrease in membrane potential measured after washout with external solution at 100 uM by manual patch clamp technique; assay type: cell-based; details: hek293, 100 µM; outline: as §1
[20] = tested on: PC-12; test: Neuroprotective activity in rat PC12 cells assessed as reduction in NaN3-induced LDH release at 4 uM measured by LDH release assay (reference value: 411.84 to 416.67 U/L); assay type: functional
Outline: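 PC12 injury model: glucose-free, serum-free RPMI 1640. Pretreatment 4 μM, 1 h before NaN3, then 24 h with NaN3. Cells disrupted by ultrasonication and centrifuged at 10 000 rpm for 10 min at 4 °C. Supernatant LDH measured with a commercial kit, in U/L. n = 3 independent experiments.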

[21] = tested on: PC-12; test: Neuroprotective activity against NaN3-induced cell injury in rat PC-12 cells assessed as cell survival rate at 2 to 8 uM measured after 24 hrs by CCK-8 assay (reference value: 50%); assay type: functional; details: dose 2-8 µM
[22] = tested on: PC-12; test: Neuroprotective activity in rat PC12 cells assessed as prevention of NaN3-induced apoptosis at 5 to 10 uM measured after 24 hrs by Hoechst staining based assay; assay type: functional, cell-based; details: dose 5-10 µM
Outline: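 PC12 cells plated at about 1 × 10⁵ per well and cultured overnight. Pretreated 1 h with 5, 10 or 20 μM compound, then NaN₃ for 24 h in glucose-free, serum-free RPMI 1640 after two washes in glucose-free EBSS pH 7.5. Cells fixed 30 min in methanol, stained with Hoechst 33258 for 10 min at 37 °C in the dark, and scored for nuclear morphology by fluorescence microscopy (ex 350/em 461 nm).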

T1 sequence (P54289 25-956 limits assumed): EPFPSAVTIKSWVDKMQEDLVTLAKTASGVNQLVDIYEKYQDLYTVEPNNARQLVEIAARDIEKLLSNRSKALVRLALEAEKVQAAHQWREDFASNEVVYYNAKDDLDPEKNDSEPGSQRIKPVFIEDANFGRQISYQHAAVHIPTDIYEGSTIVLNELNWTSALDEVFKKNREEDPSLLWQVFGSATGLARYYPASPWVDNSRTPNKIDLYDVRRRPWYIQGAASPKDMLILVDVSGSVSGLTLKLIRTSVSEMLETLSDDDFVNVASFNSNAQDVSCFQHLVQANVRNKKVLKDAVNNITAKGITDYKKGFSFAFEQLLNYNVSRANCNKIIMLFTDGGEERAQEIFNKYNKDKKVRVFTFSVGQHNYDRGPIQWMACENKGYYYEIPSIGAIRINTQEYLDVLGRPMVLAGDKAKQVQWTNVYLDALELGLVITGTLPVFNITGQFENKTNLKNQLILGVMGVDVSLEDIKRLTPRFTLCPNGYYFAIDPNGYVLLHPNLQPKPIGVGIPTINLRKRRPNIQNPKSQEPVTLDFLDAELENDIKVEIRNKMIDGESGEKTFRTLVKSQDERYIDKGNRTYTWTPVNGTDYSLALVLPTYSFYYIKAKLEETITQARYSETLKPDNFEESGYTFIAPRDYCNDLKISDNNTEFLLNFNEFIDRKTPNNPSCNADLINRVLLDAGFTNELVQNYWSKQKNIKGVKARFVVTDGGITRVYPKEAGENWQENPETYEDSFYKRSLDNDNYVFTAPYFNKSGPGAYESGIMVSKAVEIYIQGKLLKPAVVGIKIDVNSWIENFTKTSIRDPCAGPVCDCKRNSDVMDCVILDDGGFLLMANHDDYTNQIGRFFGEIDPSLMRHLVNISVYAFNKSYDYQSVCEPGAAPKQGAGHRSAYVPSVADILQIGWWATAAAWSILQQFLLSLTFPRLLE
T1 sequence (P54289 957-1103 limits assumed): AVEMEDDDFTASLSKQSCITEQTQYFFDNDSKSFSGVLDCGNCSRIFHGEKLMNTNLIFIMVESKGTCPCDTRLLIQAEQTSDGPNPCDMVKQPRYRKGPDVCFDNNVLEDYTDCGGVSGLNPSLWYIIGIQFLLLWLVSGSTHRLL
T1 sequence (Q08289 whole entry): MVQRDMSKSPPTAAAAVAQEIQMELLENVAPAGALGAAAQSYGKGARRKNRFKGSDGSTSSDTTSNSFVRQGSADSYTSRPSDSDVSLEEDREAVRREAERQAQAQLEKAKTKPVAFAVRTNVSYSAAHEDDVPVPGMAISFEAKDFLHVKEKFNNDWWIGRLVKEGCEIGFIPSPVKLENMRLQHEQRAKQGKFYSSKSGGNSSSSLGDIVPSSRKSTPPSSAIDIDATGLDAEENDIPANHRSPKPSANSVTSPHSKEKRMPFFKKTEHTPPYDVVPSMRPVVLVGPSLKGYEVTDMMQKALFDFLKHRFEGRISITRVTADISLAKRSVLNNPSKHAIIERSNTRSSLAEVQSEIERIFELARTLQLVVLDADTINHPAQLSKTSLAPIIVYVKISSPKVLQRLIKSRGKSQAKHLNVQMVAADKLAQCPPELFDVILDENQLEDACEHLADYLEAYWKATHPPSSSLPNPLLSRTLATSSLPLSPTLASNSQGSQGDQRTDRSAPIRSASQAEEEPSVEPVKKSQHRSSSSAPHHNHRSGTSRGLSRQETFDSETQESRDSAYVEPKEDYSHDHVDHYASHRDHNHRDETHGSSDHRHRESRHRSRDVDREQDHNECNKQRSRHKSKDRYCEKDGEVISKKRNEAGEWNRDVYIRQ
T1 sequence (Q13936 whole entry): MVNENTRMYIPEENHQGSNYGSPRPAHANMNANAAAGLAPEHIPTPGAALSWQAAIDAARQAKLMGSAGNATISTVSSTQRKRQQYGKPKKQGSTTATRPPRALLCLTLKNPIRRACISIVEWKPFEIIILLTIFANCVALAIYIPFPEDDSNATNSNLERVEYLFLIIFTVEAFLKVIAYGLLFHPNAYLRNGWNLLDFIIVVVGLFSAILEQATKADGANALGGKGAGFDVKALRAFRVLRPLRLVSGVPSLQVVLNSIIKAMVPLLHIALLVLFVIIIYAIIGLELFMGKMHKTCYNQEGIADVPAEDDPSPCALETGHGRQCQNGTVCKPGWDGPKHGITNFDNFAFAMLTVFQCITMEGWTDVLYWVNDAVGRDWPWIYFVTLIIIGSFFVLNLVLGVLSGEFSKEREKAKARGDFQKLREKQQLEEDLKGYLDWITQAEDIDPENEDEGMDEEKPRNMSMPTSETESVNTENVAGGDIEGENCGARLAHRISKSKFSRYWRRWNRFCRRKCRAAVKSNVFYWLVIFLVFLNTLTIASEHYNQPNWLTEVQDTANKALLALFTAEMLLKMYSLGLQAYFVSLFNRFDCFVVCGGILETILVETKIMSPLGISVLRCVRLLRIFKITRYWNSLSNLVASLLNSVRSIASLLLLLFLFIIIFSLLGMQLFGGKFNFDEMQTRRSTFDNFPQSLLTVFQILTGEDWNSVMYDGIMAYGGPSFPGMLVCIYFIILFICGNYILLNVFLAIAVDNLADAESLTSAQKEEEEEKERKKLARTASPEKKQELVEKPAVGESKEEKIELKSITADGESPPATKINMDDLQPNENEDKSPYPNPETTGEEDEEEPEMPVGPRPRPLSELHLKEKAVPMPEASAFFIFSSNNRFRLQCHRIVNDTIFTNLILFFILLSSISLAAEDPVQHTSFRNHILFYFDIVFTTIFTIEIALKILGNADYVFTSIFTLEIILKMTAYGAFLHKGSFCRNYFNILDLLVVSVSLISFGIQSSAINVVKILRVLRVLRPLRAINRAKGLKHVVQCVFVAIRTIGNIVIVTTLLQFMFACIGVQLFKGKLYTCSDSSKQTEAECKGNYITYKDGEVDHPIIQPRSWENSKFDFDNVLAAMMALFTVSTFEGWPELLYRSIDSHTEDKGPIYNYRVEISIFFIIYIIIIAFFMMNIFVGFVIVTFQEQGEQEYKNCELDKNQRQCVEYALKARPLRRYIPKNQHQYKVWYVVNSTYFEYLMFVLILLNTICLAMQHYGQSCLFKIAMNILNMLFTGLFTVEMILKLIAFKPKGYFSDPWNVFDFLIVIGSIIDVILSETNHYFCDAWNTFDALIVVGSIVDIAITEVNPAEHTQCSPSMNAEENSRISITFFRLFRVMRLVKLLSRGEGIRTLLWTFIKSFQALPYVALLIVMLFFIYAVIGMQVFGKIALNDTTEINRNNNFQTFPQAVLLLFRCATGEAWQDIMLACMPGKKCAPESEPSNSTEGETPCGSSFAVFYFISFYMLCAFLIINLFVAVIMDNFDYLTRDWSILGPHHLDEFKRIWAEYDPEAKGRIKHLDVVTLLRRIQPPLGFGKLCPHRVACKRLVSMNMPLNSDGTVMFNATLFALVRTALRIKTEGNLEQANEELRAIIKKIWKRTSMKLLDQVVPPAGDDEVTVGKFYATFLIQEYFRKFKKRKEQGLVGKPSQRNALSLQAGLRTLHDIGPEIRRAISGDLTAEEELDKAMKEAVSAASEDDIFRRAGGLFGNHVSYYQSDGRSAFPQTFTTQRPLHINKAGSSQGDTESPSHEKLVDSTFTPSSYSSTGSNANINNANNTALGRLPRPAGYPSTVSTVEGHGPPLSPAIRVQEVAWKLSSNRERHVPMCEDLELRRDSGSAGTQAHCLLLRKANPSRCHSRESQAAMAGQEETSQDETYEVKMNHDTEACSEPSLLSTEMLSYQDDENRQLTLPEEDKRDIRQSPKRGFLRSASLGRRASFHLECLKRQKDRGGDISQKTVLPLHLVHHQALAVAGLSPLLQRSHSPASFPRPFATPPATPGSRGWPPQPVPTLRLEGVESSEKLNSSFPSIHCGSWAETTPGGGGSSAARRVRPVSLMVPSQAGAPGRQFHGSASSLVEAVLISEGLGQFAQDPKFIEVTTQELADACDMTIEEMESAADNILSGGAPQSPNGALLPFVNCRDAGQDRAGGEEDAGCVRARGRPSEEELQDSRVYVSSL
Chain of L-type calcium channel alpha-1c/beta-2/alpha2delta-1 (Homo sapiens, UniProt P54289+Q08289+Q13936) (P54289 25-956 limits assumed): as the sequence (P54289 25-956 limits assumed) above
Chain of L-type calcium channel alpha-1c/beta-2/alpha2delta-1 (Homo sapiens, UniProt P54289+Q08289+Q13936) (P54289 957-1103 limits assumed): as the sequence (P54289 957-1103 limits assumed) above
Chain of L-type calcium channel alpha-1c/beta-2/alpha2delta-1 (Homo sapiens, UniProt P54289+Q08289+Q13936) (Q08289 whole entry): as the sequence (Q08289 whole entry) above
Chain of L-type calcium channel alpha-1c/beta-2/alpha2delta-1 (Homo sapiens, UniProt P54289+Q08289+Q13936) (Q13936 whole entry): as the sequence (Q13936 whole entry) above

Structure (SMILES) | viability at 20 µM [2] | viability at 40 µM [11] | viability at 10 µM [12] | viability at 5 µM [13] | viability at 100 µM [14] | viability at 80 µM [15] | Activity [16] | further results
CC(C)[Si](C#CC#C[C@H](O)c1ccccc1)(C(C)C)C(C)C | 58% | 58.2% | 66.6% | 60.1% | 51.9% | 53% | 47 nmol/mL | viability at 5 µM [1]: 60%; inhibition at 10 µM [3]: 7.7%; IC50 [4]: 41.3 µM; inhibition at 30 µM [5]: 38.6%; inhibition at 100 µM [6]: 79.7%; Activity [7]: 132 U/L; viability at 1 µM [8]: ≤ 96%; viability at 10 µM [9]: 67%; Activity [10]: 124 U/mg
CC(C)[Si](C#CC#C[C@@H](O)C1CCCC1)(C(C)C)C(C)C | – | – | – | – | – | – | – | viability at 20 µM [17]: 66%; viability at 40 µM [18]: 65%
CCCCCCCCC[C@H](C#CC#C[Si](C(C)C)(C(C)C)C(C)C)OC(=O)c1ccccc1 | 47.5% | 46.4% | 47.9% | 50.4% | 43.9% | 46.4% | – | –
COc1cccc([C@@H](O)C#CC#C[Si](C(C)C)(C(C)C)C(C)C)c1 | – | – | – | – | – | – | – | viability at 20 µM [17]: 61%; viability at 40 µM [18]: 65%
C#CC#C[C@H](O)c1ccccc1 | 55% | 49.9% | 52.4% | 47.8% | 43.5% | 47.5% | – | –
CCCCCCCCC[C@@H](O)C#CC#C[Si](C(C)C)(C(C)C)C(C)C | 46.2% | 43.5% | 47.8% | 49.4% | 37.6% | 39.5% | – | –
CCCCCCCCC[C@H](C#CC#C[C@H](O)c1ccccc1)OC(=O)c1ccccc1 | 61.3% | 51.7% | 63.7% | 65.6% | 31.3% | 36.2% | – | –
C=C[C@@H](O)C#CC#CC/C=C\CCCCCCC | – | – | – | – | – | – | 68 nmol/mL | Activity [19]: Active; inhibition at 10 µM [3]: 7.9%; IC50 [4]: 41.3 µM; inhibition at 30 µM [5]: 28.1%; inhibition at 100 µM [6]: 61.6%; Activity [20]: 211 U/L; Survival [21]: 59%
CC(C)[Si](C#CC#C[C@H](O)c1cccc(F)c1)(C(C)C)C(C)C | – | – | – | – | – | – | 53 nmol/mL | viability at 5 µM [1]: 83%; Activity [7]: 132 U/L; viability at 10 µM [9]: 76%; Activity [22]: Active; Activity [10]: 124 U/mg
